According to ChEMBL document CHEMBL1131617 (J Med Chem, 1998):

Columns and labels:
[1] = target: D(1A) dopamine receptor (Rattus norvegicus, UniProt P18901); assay: Relative affinity for Dopamine receptor D1 in striatum using [3H]SCH-23390; assay type: tissue-based
Summary of the method: (§1)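 Radioligand competition binding was run per earlier published conditions. Inhibition was screened at 100 nM and 10 µM. Incubated tubes were filtered through glass-fibre filters on a vacuum manifold. Nonspecific binding was counts bound in the presence of a saturating concentration of an established competing ligand. Reference drugs were run in parallel as positive controls.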

[2] = target: Mu-type opioid receptor (Rattus norvegicus, UniProt P33535); assay: Relative affinity against Opioid receptor mu 1 in thalamus using [3H]DAMGO as radioligand; assay type: tissue-based; summary of the method: as §1
[3] = target: Sodium-dependent serotonin transporter (Rattus norvegicus, UniProt P31652); assay: relative affinity against serotonin transporter using RTI-55 as radioligand; summary of the method: as §1
[4] = target: D(2) dopamine receptor (Rattus norvegicus, UniProt P61169); assay: relative affinity against Dopamine receptor D2 in striatum using [3H]YM-09151-2 as radioligand; assay type: tissue-based; summary of the method: as §1
[5] = target: Glutamate NMDA receptor; assay: relative affinity against N-methyl-D-aspartate glutamate receptor in caudate using [3H](+)-MK-801 as radioligand; assay type: protein-complex assay
Summary of the method: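 Tubes incubated under the specified conditions, then filtered on glass-fibre filters and counted. Nonspecific binding taken as cpm bound with a saturating concentration of an established competing ligand. Reference drugs run in parallel as positive controls.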

[6] = target: D(3) dopamine receptor (Rattus norvegicus, UniProt P19020); assay: relative affinity against Dopamine receptor D3 in ventral striatum using [3H](+)-7-OH-DPAT as radioligand; assay type: tissue-based; summary of the method: as §1
[7] = target: Sodium-dependent dopamine transporter (Rattus norvegicus, UniProt P23977); assay: relative affinity against dopamine transporter using WIN-35428 as radioligand; summary of the method: as §1
[8] = target: Kappa-type opioid receptor (Rattus norvegicus, UniProt P34975); assay: relative affinity against Opioid receptor kappa 1 in insular Ctx using [3H]U-69593 as radioligand
Chain of Kappa-type opioid receptor (P34975 whole entry): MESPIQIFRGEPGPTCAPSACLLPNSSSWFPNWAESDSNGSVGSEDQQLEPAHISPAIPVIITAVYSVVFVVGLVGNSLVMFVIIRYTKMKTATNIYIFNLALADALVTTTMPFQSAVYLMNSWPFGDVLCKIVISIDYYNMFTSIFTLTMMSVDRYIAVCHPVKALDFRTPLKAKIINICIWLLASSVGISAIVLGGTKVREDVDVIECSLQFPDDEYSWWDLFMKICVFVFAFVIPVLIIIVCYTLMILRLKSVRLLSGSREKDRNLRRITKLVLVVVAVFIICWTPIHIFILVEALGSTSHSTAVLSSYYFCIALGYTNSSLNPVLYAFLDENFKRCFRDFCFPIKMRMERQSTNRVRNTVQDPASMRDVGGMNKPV

Chain of Sodium-dependent serotonin transporter (P31652 whole entry): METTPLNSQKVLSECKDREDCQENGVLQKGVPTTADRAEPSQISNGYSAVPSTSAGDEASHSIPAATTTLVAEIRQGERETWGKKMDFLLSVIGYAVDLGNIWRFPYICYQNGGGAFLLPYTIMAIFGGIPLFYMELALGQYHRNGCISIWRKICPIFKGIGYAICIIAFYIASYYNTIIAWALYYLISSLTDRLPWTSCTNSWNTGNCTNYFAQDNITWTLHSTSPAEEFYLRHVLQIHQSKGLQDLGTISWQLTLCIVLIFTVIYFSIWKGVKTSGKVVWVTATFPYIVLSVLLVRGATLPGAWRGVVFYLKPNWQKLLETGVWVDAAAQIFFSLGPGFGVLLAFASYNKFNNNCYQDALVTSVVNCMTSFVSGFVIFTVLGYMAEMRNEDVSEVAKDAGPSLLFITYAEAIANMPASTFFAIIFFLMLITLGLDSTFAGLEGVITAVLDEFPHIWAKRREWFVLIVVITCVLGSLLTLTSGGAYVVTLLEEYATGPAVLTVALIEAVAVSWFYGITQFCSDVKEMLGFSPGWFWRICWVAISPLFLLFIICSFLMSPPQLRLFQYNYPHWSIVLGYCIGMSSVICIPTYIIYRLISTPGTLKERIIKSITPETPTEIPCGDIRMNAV
Chain of D(3) dopamine receptor (P19020 whole entry): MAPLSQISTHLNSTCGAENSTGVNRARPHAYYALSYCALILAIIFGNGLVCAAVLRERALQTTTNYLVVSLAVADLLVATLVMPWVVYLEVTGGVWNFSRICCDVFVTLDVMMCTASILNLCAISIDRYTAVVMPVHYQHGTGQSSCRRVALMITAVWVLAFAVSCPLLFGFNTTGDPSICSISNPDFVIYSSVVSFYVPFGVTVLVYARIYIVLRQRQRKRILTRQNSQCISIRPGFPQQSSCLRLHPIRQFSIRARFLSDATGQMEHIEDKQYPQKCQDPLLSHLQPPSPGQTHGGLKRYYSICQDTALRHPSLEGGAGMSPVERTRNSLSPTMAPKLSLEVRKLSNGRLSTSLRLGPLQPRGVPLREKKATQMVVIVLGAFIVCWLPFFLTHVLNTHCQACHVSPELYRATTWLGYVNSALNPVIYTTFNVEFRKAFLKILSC
Chain of Sodium-dependent dopamine transporter (P23977 whole entry): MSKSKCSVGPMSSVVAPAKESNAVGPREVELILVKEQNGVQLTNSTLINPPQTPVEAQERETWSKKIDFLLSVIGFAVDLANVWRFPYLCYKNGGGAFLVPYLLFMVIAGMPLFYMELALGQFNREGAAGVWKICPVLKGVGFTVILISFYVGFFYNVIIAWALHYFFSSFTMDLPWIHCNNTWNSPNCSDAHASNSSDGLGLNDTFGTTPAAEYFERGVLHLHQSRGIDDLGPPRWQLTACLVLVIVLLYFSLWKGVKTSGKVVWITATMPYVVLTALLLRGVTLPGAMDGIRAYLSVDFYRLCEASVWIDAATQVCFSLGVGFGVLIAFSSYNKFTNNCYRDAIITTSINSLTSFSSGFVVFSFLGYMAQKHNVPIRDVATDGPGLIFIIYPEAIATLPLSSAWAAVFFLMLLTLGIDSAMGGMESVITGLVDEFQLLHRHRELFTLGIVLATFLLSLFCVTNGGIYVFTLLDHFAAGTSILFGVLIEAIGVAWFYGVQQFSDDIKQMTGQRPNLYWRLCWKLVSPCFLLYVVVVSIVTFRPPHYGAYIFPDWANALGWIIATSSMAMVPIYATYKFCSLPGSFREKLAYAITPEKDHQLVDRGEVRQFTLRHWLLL
Chain of D(2) dopamine receptor (P61169 whole entry): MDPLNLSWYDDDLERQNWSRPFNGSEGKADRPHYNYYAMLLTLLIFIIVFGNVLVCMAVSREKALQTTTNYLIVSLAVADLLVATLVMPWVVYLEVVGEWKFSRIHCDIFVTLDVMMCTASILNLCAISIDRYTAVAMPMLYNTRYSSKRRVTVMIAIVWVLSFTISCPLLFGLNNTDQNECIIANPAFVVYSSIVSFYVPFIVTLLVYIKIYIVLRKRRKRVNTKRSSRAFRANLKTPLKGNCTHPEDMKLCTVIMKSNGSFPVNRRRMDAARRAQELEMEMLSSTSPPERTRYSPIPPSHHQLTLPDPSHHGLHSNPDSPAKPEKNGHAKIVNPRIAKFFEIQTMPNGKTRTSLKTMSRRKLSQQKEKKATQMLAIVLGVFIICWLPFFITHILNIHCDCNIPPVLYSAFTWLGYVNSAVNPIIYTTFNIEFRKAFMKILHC
Chain of D(1A) dopamine receptor (P18901 whole entry): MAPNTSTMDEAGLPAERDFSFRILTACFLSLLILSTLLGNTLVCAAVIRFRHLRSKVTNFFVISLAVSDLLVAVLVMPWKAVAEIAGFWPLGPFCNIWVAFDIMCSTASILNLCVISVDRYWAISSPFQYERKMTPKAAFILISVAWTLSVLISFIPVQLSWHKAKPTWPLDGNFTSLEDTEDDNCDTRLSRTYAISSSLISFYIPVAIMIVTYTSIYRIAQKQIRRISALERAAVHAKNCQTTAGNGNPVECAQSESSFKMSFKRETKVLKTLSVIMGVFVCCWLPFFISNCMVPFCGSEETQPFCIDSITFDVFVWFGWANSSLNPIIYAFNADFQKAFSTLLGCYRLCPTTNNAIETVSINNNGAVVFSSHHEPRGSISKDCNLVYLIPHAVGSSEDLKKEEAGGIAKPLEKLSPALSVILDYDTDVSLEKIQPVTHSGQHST
Chain of Mu-type opioid receptor (P33535 whole entry): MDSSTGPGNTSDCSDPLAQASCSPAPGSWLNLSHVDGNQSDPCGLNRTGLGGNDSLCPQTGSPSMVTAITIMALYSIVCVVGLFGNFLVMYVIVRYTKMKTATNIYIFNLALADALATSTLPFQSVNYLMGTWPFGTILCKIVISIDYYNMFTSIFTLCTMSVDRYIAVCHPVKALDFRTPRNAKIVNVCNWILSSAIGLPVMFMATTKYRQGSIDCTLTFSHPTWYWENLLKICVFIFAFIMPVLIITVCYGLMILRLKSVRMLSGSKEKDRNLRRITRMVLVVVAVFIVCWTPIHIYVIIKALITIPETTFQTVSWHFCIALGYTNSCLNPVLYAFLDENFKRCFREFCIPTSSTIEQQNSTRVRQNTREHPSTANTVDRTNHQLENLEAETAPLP

| SMILES | IC50 [1] [µM] | IC50 [2] [µM] | IC50 [3] [µM] | IC50 [4] [µM] | IC50 [5] [µM] | IC50 [6] [µM] | IC50 [7] [µM] | IC50 [8] [µM] |
| --- | --- | --- | --- | --- | --- | --- | --- | --- |
| COc1cc2c(cc1OC)C(c1ccccc1)CN(C)CC2 (stereo not drawn) | 0.491 |  |  |  |  |  |  |  |
| CCN1CCc2c(sc3ccccc23)C(c2ccccc2)C1 (stereo not drawn) | 3 | 2.2 | 0.3 | 5 | 42 | 0.6 | 0.14 | 1.3 |
| CCN1CCc2c(sc3ccccc23)C(c2ccc(Cl)c(Cl)c2)C1 (stereo not drawn) | 70 | 54.5 | 1.2 | 5 | 81 | 2 | 0.25 | 15.9 |
| CC[C@@H]1CC2C[C@@H]3c4[nH]c5ccc(O)cc5c4CCN(C2)C13 | > 10 | 0.16 | 0.04 | > 10 | 31.4 | > 10 |  | 4.24 |
| CCN1CCc2c(sc3ccccc23)C(c2cccc([N+](=O)[O-])c2)C1 (stereo not drawn) | 5 | 3.1 | 1.1 | 3.1 | 32 | 0.6 | 0.25 | 16.2 |
| CCN1CCc2c(sc3ccccc23)C(c2cccc(Br)c2)C1 (stereo not drawn) | 5 | 5 | 4.3 | 3.5 | 46.6 | 2 | 0.21 | 12.5 |
| CN1CCc2c([nH]c3ccccc23)C(c2ccccc2)C1 (stereo not drawn) | 20 | 3.1 | 0.19 | 27.2 |  | 4.2 | 0.18 | 21.2 |
| CC[C@H]1C[C@@H]2C[C@H]3c4[nH]c5ccc(OC)cc5c4CCN(C2)[C@@H]13 [IBOGAINE] | > 10 |  | 0.59 | > 10 | 5.2 | > 10 | 4.11 |  |
